Laboratory results published in ChEMBL document CHEMBL4765234 (J Med Chem, 2016).
The source made the active and inactive calls. No cut-off for these calls is given here.

How the values were obtained:
[1] = target: T1, Free fatty acid receptor 1 (Homo sapiens, UniProt O14842); experiment: Displacement of [3H]-TAK-875 from human recombinant full-length GPR40 expressed in human HEK293 cell membrane incubated for 2 hrs by solid scintillation counting method; type: cell membranes
[2] = target: T1, Free fatty acid receptor 1; experiment: Agonist activity at human recombinant full length GPR40 overexpressed in human HEK293 cells assessed as increase in intracellular calcium level measured over 3 mins by calcium 4 dye based FLIPR assay; type: functional, cell-based
How it was run: (§1)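 HEK293 cells overexpressing hGPR40 (25K/well) were cultured overnight in DMEM/F12 with 0.2% FBS and geneticin. Compound was tested at 40 μM–0.1 nM final (20-point, 1% DMSO), and FLIPR fluorescence was read over 3 min.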

[3] = target: T1, Free fatty acid receptor 1; experiment: Agonist activity at human recombinant full length GPR40 overexpressed in human HEK293 cells assessed as increase in intracellular calcium level measured over 3 mins by calcium 4 dye based FLIPR assay relative to 100 uM linoleic acid; type: functional, cell-based; conditions: filed as agonist; how it was run: as §1
[4] = target: T1, Free fatty acid receptor 1; experiment: Agonist activity at human recombinant full-length Prolink-tagged GPR40 fused with EA-tagged beta-arrestin expressed in human HEK293 cells assessed as induction of beta-arrestin recruitment measured after 90 mins by beta-galactosidase based PathHunter assay; type: cell-based
How it was run: (§2)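 PathHunter β-gal complementation. Cells were incubated overnight at 5000/well in medium with 1% heat-inactivated FBS. Compound was added as a 20-point 2-fold series from a top final of 100 μM (1% DMSO) for 90 min at 37 °C, followed by detection reagents and chemiluminescence read after 1 h at rt.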

[5] = target: T1, Free fatty acid receptor 1; experiment: Agonist activity at human recombinant full-length Prolink-tagged GPR40 fused with EA-tagged beta-arrestin expressed in human HEK293 cells assessed as induction of beta-arrestin recruitment measured after 90 mins by beta-galactosidase based PathHunter assay relative to control; type: cell-based; conditions: filed as agonist; how it was run: as §2
[6] = target: Free fatty acid receptor 1 (Mus musculus, UniProt Q76JU9); experiment: Agonist activity at Prolink-tagged mouse GPR40 fused with EA-tagged beta-arrestin expressed in human U2OS cells assessed as induction of beta-arrestin recruitment measured after 90 mins by beta-galactosidase based PathHunter assay; type: cell-based; how it was run: as §2
[7] = target: Free fatty acid receptor 1 (Mus musculus) (UniProt Q76JU9); experiment: Agonist activity at Prolink-tagged mouse GPR40 fused with EA-tagged beta-arrestin expressed in human U2OS cells assessed as induction of beta-arrestin recruitment measured after 90 mins by beta-galactosidase based PathHunter assay relative to control; type: cell-based; conditions: filed as agonist; how it was run: as §2
[8] = target: Free fatty acid receptor 1 (Rattus norvegicus, UniProt Q8K3T4); experiment: Agonist activity at Prolink-tagged rat GPR40 fused with EA-tagged beta-arrestin expressed in human U2OS cells assessed as induction of beta-arrestin recruitment measured after 90 mins by beta-galactosidase based PathHunter assay; type: cell-based; how it was run: as §2
[9] = target: Free fatty acid receptor 1 (Rattus norvegicus) (UniProt Q8K3T4); experiment: Agonist activity at Prolink-tagged rat GPR40 fused with EA-tagged beta-arrestin expressed in human U2OS cells assessed as induction of beta-arrestin recruitment measured after 90 mins by beta-galactosidase based PathHunter assay relative to control; type: cell-based; conditions: filed as agonist; how it was run: as §2
[10] = target: T1, Free fatty acid receptor 1; experiment: Agonist activity at human recombinant full length GPR40 overexpressed in human HEK293 cells assessed as increase in inositol phosphate accumulation in presence of terbium cryptate-labeled anti IP1/d2-labelled IP1 measured after 120 mins by HTRF assay; type: functional, cell-based
How it was run: (§3)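 HEK293 hGPR40 cells (20K/well) were cultured overnight, washed, and held in IP1 stimulation buffer. IP-1 was measured by competitive HTRF immunoassay with terbium cryptate anti-IP1 mAb and d2-labelled IP1.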

[11] = target: T1, Free fatty acid receptor 1; experiment: Agonist activity at human recombinant full length GPR40 overexpressed in human HEK293 cells assessed as increase in inositol phosphate accumulation in presence of terbium cryptate-labeled anti IP1/d2-labelled IP1 measured after 120 mins by HTRF assay relative to AMG837; type: functional, cell-based; conditions: filed as agonist; how it was run: as §3
[12] = Protein binding in plasma (unknown origin) by equilibrium dialysis method; type: ADME, cell-free; conditions: human, read-out: PPB
How it was run: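 Plasma protein binding measured by equilibrium dialysis.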

[13] = target: T2, Peroxisome proliferator-activated receptor alpha (Homo sapiens) (UniProt Q07869); experiment: Displacement of [3H]-[…] from PPARalpha (unknown origin) expressed in baculovirus infected Sf9 insect cells upto 30 uM measured after 10 hrs by microbeta scintillation counting analysis; conditions: dose microM <=30, time 10.0 hrs
T2 sequence (whole entry): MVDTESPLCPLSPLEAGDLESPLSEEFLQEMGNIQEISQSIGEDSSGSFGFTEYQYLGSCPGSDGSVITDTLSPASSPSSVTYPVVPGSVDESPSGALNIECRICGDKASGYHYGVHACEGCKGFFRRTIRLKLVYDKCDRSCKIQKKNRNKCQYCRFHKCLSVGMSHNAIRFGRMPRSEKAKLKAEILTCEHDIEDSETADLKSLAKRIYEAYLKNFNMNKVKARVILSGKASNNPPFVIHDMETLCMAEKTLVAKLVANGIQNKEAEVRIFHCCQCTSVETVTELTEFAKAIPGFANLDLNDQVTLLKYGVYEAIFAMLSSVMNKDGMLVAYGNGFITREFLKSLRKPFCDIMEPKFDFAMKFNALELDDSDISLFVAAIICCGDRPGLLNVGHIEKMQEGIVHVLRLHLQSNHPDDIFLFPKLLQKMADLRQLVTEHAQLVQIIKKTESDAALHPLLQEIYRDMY
How it was run: (§4)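 Scintillation proximity assay. Sf9 lysates with baculovirus-expressed PPARα (0.3 μg), PPARδ (0.5 μg) or PPARγ (1.25 μg), each with RXRα, were bound via biotinylated DR2 oligo (0.126 nM) to streptavidin yttrium silicate beads. Buffer was HEPES pH 7.8 with KCl, MgCl2, DTT, CHAPS, 14% glycerol and salmon sperm DNA. A 3H reference agonist ligand was used, with 11 compound concentrations, for 10 h. Nonspecific binding was defined with 10000 nM unlabeled reference. Ki was derived from IC50.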

[14] = target: T3, Peroxisome proliferator-activated receptor delta (Homo sapiens) (UniProt Q03181); experiment: Displacement of [3H]-[…] from PPARdelta (unknown origin) expressed in baculovirus infected Sf9 insect cells upto 30 uM measured after 10 hrs by microbeta scintillation counting analysis; conditions: dose microM <=30, time 10.0 hrs; how it was run: as §4
T3 sequence (whole entry): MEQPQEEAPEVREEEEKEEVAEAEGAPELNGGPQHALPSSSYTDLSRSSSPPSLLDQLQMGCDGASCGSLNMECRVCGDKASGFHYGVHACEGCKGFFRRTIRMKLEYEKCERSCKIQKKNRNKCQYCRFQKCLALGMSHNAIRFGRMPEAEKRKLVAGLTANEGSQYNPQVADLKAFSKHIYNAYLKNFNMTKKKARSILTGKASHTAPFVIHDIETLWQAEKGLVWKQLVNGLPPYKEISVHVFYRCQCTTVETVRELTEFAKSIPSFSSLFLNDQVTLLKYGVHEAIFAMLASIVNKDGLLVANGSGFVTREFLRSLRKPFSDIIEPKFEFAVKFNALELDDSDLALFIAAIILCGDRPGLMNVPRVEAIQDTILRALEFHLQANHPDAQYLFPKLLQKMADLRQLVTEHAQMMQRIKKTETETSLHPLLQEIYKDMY

[15] = target: T4, Peroxisome proliferator-activated receptor gamma (Homo sapiens) (UniProt P37231); experiment: Displacement of [3H]-[…] from PPARgamma (unknown origin) expressed in baculovirus infected Sf9 insect cells upto 30 uM measured after 10 hrs by microbeta scintillation counting analysis; conditions: dose microM <=30, time 10.0 hrs; how it was run: as §4
T4 sequence (whole entry): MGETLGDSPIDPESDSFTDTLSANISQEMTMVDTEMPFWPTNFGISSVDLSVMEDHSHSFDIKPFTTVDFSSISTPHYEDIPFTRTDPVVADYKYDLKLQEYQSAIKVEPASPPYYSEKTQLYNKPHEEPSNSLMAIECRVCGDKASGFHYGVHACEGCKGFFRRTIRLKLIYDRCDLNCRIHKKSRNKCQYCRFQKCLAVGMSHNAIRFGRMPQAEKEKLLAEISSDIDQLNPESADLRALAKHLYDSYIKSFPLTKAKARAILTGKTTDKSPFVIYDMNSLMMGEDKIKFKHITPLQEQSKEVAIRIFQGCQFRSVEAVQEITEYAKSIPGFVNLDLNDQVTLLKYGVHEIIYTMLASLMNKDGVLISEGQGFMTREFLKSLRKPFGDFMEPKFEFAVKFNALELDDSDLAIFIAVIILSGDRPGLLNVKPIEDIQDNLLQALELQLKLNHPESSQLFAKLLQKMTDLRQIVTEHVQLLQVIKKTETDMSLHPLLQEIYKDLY

Chain of Free fatty acid receptor 1 (Mus musculus) (Q76JU9 whole entry, the tested form may be a part): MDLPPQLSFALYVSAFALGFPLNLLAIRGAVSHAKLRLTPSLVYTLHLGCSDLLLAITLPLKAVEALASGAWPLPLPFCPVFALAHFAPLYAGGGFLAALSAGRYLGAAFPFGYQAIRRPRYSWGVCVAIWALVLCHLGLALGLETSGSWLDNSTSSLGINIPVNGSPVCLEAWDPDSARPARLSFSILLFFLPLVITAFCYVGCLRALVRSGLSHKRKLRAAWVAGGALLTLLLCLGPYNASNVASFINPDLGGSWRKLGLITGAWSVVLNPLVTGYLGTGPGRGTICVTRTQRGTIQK
Chain of Free fatty acid receptor 1 (Mus musculus, UniProt Q76JU9) (Q76JU9 whole entry, the tested form may be a part): as above
Chain of Free fatty acid receptor 1 (Rattus norvegicus) (Q8K3T4 whole entry, the tested form may be a part): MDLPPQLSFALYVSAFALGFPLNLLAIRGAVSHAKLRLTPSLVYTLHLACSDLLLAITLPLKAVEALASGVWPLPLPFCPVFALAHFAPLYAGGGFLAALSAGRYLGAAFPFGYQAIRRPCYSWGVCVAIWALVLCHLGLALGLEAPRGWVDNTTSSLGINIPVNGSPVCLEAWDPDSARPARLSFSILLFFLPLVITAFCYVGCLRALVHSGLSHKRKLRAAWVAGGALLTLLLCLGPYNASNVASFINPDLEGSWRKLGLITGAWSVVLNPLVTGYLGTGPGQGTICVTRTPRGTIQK
Chain of Free fatty acid receptor 1 (Rattus norvegicus, UniProt Q8K3T4) (Q8K3T4 whole entry, the tested form may be a part): as above
T1 sequence (O14842 whole entry): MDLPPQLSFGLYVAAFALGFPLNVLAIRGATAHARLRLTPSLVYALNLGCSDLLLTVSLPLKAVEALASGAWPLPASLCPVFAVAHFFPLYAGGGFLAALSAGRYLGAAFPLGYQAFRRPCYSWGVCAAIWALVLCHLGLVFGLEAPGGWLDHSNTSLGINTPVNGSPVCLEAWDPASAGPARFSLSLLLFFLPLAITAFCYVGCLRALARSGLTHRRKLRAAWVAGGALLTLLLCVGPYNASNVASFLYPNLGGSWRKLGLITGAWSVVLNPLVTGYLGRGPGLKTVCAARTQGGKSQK

| SMILES | Ki [1] [µM] | EC50 [2] [µM] | Emax [3] [%] | EC50 [4] [µM] | Emax [5] [%] | EC50 [6] [µM] | Emax [7] [%] | EC50 [8] [µM] | Emax [9] [%] | EC50 [10] [µM] | Emax [11] [%] | fraction unbound [12] | Activity [13] | Activity [14] | Activity [15] |
| --- | --- | --- | --- | --- | --- | --- | --- | --- | --- | --- | --- | --- | --- | --- | --- |
| CC#C[C@@H](CC(=O)O)c1ccc(OCc2ccc(CN3CCC4(CC3)CN(C)c3c(Cl)cccc34)cc2)cc1 | 0.0035 | 0.017 | 42 | 0.0033 | 147 | 0.00059 | 141 | 0.00089 | 138 | 0.011 | 378 | < 0.01 | inactive | inactive | inactive |
| CC#C[C@@H](CC(=O)O)c1ccc(OCc2ccc(CN3CCC4(CC3)CN(C(C)C)c3ccccc34)cc2)cc1 | 0.0041 | 0.024 | 46 | 0.0082 | 133 | 0.0012 | 143 | 0.0021 | 139 | 0.011 | 343 | < 0.01 | inactive | inactive | inactive |
| CC#C[C@@H](CC(=O)O)c1ccc(OCc2ccc(CN3CCC4(CC3)CN(C)c3ccc(OC)cc34)cc2)cc1 | 0.029 | 0.13 | 49 | 0.1 | 129 | 0.011 | 144 | 0.018 | 145 | 0.023 | 311 | < 0.01 | inactive | inactive | inactive |
| CC#C[C@@H](CC(=O)O)c1ccc(OCc2ccc(CN3CCC4(C=Cc5ccccc54)CC3)o2)cc1 | 0.02 | 0.0016 | 59 | 0.062 | 121 | 0.0021 | 121 | 0.0042 | 117 | 0.022 | 127 | < 0.01 | inactive | inactive | inactive |
| CC#C[C@@H](CC(=O)O)c1ccc(OCc2ccc(CN3CCC4(CC3)CN(C)c3ccc(C)cc34)cc2)cc1 | 0.014 | 0.061 | 60 | 0.025 | 121 | 0.002 | 145 | 0.0046 | 138 | 0.0035 | 231 | < 0.01 | inactive | inactive | inactive |
| CC#C[C@@H](CC(=O)O)c1ccc(OCc2ccc(CN3CCC4(C=Cc5ccccc54)CC3)c(F)c2)cc1 | 0.004 | 0.017 | 51 | 0.0093 | 135 | 0.0012 | 148 | 0.0013 | 145 | 0.0023 | 210 | < 0.01 | inactive | inactive | inactive |
| CC#C[C@@H](CC(=O)O)c1ccc(OCc2sc(CN3CCC4(C=Cc5ccccc54)CC3)nc2C)cc1 | 0.1 | 0.017 | 53 | 0.52 | 100 | 0.018 | 97 | 0.1 | 73 | 0.072 | 97 | < 0.01 | inactive | inactive | inactive |
| CC#C[C@@H](CC(=O)O)c1ccc(OCc2ccc(CN3CCC4(CC3)CC(=O)c3ccccc3O4)cc2)cc1 | 0.016 | 0.065 | 56 | 0.026 | 147 | 0.0021 | 141 | 0.0045 | 159 | 0.0083 | 228 | < 0.01 | inactive | inactive | inactive |
| CC#C[C@@H](CC(=O)O)c1ccc(OCc2ccc(CN3CCC4(C=Cc5ccccc54)CC3)cc2)cc1F | 0.013 | 0.018 | 60 | 0.036 | 118 | 0.0056 | 120 | 0.016 | 115 | 0.014 | 156 | < 0.01 | inactive | inactive | inactive |
| CC#C[C@@H](CC(=O)O)c1ccc(OCc2ccc(CN3CCC4(C=Cc5ccccc54)CC3)c(C)c2)cc1 | 0.0013 | 0.023 | 47 | 0.0017 | 150 | 0.00042 | 147 | 0.00054 | 146 | 0.0042 | 206 | < 0.01 | inactive | inactive | inactive |
